Source: the M2OR odorant receptor database

Legend:
Conditions in all cases: stereoisomer not certain
OR51L1 (Homo sapiens) = molecular target: T1, OR51L1 (Homo sapiens) (UniProt Q8NGJ5)
T1 sequence (whole entry): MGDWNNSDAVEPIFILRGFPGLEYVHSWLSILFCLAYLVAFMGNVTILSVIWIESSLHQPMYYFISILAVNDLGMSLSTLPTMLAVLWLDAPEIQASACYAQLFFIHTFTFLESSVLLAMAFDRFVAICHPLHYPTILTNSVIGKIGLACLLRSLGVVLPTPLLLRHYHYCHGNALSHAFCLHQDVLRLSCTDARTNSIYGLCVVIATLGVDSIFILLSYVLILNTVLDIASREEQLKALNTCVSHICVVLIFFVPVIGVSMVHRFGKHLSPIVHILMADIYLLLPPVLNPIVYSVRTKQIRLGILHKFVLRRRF
Summary of the method: (§1)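 Transient luciferase assays in mammalian cell lines were common, though methods varied by source. The values come from published papers and their supplementary material, with extra details from the original authors when needed. Responsive refers to a measured signal the original authors judged statistically different from baseline, and non-responsive (inactive) to the remainder.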

OR51F2 (Homo sapiens) = OR51F2 (Homo sapiens) (UniProt Q8NH61)
Chain of OR51F2 (Homo sapiens) (Q8NH61 whole entry): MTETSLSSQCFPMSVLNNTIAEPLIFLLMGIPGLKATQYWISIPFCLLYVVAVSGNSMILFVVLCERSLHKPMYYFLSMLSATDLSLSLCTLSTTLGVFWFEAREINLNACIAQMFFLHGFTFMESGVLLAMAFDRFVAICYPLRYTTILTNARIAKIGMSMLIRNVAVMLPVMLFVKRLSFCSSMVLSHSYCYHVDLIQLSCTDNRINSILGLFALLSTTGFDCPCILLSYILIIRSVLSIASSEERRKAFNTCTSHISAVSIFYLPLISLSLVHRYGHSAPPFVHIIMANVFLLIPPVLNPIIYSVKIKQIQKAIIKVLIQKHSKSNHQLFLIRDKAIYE
Summary of the method: as §1

OR51G1 (Homo sapiens) = OR51G1 (Homo sapiens) (UniProt Q8NGK1)
Chain of OR51G1 (Homo sapiens) (Q8NGK1 whole entry): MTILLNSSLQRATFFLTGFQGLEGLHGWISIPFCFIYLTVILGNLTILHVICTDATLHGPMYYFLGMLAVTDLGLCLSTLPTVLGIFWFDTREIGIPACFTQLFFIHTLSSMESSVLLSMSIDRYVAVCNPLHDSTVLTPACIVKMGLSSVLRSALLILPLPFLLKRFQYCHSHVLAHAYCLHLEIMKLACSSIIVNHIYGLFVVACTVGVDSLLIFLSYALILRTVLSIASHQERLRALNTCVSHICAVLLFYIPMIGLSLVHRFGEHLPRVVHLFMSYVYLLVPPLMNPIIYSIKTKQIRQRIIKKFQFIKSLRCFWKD
Summary of the method: as §1

OR51G2 (Homo sapiens) = OR51G2 (Homo sapiens) (UniProt Q8NGK0)
Chain of OR51G2 (Homo sapiens) (Q8NGK0 whole entry): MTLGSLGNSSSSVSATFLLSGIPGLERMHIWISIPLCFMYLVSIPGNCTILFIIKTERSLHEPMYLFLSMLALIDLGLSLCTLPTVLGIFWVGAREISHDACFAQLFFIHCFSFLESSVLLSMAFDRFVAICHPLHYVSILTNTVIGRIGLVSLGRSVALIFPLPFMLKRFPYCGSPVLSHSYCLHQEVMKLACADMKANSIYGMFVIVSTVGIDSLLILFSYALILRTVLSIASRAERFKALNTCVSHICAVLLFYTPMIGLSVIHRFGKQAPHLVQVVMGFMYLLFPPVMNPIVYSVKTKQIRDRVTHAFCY
Summary of the method: as §1

OR51I1 (Homo sapiens) = OR51I1 (Homo sapiens) (UniProt Q9H343)
Chain of OR51I1 (Homo sapiens) (Q9H343 whole entry): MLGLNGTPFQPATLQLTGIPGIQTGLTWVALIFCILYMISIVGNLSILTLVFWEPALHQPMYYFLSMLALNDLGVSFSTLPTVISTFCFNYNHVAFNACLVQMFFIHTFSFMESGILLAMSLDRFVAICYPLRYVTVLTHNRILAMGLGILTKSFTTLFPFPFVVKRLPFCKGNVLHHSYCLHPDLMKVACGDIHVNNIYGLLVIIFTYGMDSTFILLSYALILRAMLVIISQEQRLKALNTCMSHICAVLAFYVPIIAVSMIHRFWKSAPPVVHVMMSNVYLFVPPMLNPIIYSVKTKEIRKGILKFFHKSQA
Summary of the method: as §1

OR51I2 (Homo sapiens) = OR51I2 (Homo sapiens) (UniProt Q9H344)
Chain of OR51I2 (Homo sapiens) (Q9H344 whole entry): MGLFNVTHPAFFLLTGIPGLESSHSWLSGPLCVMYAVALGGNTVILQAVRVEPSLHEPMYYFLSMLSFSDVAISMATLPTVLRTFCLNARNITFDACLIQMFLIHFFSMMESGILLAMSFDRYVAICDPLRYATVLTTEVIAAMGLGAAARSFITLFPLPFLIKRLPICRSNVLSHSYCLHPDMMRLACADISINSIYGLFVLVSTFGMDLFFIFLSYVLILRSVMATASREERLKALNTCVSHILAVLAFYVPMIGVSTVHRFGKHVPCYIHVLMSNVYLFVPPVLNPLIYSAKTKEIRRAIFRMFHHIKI
Summary of the method: as §1

OR51J1 (Homo sapiens) = OR51J1 (Homo sapiens) (UniProt Q9H342)
Chain of OR51J1 (Homo sapiens) (Q9H342 whole entry): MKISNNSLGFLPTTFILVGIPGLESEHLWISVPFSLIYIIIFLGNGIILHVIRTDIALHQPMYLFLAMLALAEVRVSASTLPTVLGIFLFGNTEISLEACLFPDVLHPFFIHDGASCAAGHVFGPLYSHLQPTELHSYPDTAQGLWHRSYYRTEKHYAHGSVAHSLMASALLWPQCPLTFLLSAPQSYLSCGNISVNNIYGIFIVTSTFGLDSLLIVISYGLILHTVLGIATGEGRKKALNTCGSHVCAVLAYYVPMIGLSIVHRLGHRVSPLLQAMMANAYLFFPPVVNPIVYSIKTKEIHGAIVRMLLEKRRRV
Summary of the method: as §1

OR51M1 (Homo sapiens) = OR51M1 (Homo sapiens) (UniProt Q9H341)
Chain of OR51M1 (Homo sapiens) (Q9H341 whole entry): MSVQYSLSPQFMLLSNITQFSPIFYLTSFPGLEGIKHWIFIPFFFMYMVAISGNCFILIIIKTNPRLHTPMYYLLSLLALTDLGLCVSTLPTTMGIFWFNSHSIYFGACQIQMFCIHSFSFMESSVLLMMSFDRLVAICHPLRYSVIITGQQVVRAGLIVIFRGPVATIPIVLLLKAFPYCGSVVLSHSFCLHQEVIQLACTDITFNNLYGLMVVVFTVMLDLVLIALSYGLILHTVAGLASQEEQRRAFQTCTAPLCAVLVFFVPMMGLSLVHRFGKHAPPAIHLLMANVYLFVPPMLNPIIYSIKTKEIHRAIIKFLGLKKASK
Summary of the method: as §1

OR51Q1 (Homo sapiens) = OR51Q1 (Homo sapiens) (UniProt Q8NH59)
Chain of OR51Q1 (Homo sapiens) (Q8NH59 whole entry): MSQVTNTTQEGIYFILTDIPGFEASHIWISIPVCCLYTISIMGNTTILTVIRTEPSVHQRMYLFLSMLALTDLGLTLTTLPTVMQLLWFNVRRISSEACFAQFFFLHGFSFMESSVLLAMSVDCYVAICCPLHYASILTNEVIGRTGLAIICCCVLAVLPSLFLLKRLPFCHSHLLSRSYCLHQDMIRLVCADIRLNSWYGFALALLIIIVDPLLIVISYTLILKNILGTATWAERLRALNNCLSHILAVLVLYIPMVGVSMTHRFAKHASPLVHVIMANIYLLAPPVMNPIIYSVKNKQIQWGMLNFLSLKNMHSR
Summary of the method: as §1

OR51S1 (Homo sapiens) = OR51S1 (Homo sapiens) (UniProt Q8NGJ8)
Chain of OR51S1 (Homo sapiens) (Q8NGJ8 whole entry): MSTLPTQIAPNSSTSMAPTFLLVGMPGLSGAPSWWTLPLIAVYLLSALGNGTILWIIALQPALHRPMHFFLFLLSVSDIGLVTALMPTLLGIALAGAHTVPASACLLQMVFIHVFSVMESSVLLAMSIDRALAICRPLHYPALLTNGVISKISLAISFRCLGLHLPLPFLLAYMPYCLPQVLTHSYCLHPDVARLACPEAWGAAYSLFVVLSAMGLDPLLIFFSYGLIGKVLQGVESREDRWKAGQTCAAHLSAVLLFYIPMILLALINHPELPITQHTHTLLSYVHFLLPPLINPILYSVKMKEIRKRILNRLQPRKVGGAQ
Summary of the method: as §1

OR51V1 (Homo sapiens) = OR51V1 (Homo sapiens) (UniProt Q9H2C8)
Chain of OR51V1 (Homo sapiens) (Q9H2C8 whole entry): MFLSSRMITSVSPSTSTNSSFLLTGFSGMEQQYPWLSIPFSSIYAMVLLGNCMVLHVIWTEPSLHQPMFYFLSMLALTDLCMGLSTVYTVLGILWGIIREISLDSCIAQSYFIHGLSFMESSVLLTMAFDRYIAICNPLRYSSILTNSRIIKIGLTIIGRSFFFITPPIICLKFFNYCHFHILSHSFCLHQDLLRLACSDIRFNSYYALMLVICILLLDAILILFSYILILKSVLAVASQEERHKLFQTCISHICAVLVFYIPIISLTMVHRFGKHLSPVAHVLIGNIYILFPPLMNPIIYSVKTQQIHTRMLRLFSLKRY
Summary of the method: as §1

OR52A1 (Homo sapiens) = OR52A1 (Homo sapiens) (UniProt Q9UKL2)
Chain of OR52A1 (Homo sapiens) (Q9UKL2 whole entry): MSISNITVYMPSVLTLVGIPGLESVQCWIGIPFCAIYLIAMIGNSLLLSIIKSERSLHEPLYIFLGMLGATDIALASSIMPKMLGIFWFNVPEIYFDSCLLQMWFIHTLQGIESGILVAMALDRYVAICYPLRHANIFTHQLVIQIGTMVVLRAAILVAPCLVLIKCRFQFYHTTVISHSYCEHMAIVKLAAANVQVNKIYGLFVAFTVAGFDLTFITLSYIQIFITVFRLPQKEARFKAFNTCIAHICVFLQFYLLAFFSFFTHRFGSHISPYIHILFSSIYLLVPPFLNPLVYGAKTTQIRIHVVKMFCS
Summary of the method: as §1

OR52A5 (Homo sapiens) = OR52A5 (Homo sapiens) (UniProt Q9H2C5)
Chain of OR52A5 (Homo sapiens) (Q9H2C5 whole entry): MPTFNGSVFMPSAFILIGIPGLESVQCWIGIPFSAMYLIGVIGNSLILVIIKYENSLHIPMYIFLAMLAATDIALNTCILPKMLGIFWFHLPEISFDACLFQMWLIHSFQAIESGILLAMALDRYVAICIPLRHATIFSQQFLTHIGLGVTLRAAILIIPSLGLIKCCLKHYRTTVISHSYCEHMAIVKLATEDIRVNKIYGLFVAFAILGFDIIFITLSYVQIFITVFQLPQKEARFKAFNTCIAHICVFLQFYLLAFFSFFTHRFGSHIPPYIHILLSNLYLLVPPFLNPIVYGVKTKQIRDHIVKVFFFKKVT
Summary of the method: as §1

OR52B2 (Homo sapiens) = OR52B2 (Homo sapiens) (UniProt Q96RD2)
Chain of OR52B2 (Homo sapiens) (Q96RD2 whole entry): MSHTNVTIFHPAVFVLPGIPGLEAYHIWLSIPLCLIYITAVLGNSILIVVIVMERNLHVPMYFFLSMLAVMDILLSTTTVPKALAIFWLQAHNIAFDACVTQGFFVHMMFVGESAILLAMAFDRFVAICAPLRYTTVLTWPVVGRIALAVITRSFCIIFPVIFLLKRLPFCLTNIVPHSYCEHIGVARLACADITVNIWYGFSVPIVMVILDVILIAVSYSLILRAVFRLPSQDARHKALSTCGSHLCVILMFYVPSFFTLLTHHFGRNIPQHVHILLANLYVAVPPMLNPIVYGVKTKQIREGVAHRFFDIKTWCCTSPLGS
Summary of the method: as §1

OR52B4 (Homo sapiens) = OR52B4 (Homo sapiens) (UniProt Q8NGK2)
Chain of OR52B4 (Homo sapiens) (Q8NGK2 whole entry): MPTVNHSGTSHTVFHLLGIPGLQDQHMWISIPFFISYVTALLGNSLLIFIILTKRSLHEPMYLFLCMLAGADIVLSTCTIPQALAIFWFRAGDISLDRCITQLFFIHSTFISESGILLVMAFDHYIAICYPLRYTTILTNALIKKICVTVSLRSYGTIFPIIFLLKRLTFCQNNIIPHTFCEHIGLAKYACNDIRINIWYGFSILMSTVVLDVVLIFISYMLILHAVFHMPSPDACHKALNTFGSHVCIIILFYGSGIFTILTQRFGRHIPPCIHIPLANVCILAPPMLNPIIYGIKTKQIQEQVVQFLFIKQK
Summary of the method: as §1

OR52B6 (Homo sapiens) = OR52B6 (Homo sapiens) (UniProt Q8NGF0)
Chain of OR52B6 (Homo sapiens) (Q8NGF0 whole entry): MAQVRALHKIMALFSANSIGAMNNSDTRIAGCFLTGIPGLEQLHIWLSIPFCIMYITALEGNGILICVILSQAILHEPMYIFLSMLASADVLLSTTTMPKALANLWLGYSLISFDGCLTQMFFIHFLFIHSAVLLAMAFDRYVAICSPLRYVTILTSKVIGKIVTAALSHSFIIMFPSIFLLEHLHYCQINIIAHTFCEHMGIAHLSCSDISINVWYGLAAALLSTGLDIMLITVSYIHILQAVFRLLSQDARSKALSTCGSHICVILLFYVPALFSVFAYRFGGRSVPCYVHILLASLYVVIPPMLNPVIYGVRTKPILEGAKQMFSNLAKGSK
Summary of the method: as §1

OR51F1 (Homo sapiens) = OR51F1 (Homo sapiens) (UniProt A6NGY5)
Summary of the method: as §1

OR51H1 (Homo sapiens) = OR51H1 (Homo sapiens) (UniProt Q8NH63)
Summary of the method: as §1

OR51T1 (Homo sapiens) = OR51T1 (Homo sapiens) (UniProt Q8NGJ9)
Summary of the method: as §1

OR52A4P (Homo sapiens) = OR52A4P (Homo sapiens) (UniProt A6NMU1)
Summary of the method: as §1

Measured: odorant receptor agonist call;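 further: active if original authors judged signal statistically different from baseline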

O=c1cc(O)c2ccccc2o1
inactive: OR51L1 (Homo sapiens)

C=CCOC(=O)Cc1ccccc1
inactive: OR51F2 (Homo sapiens) | OR51G1 (Homo sapiens) | OR51G2 (Homo sapiens) | OR51I1 (Homo sapiens) | OR51I2 (Homo sapiens) | OR51J1 (Homo sapiens) | OR51M1 (Homo sapiens) | OR51Q1 (Homo sapiens) | OR51S1 (Homo sapiens) | OR51V1 (Homo sapiens) | OR52A1 (Homo sapiens) | OR52A5 (Homo sapiens) | OR52B2 (Homo sapiens) | OR52B4 (Homo sapiens) | OR52B6 (Homo sapiens)
active: OR51L1 (Homo sapiens)

Cc1c([N+](=O)[O-])c(C)c([N+](=O)[O-])c(C(C)(C)C)c1[N+](=O)[O-]
inactive: OR51F1 (Homo sapiens) | OR51F2 (Homo sapiens) | OR51G1 (Homo sapiens) | OR51G2 (Homo sapiens) | OR51H1 (Homo sapiens) | OR51I1 (Homo sapiens) | OR51I2 (Homo sapiens) | OR51J1 (Homo sapiens) | OR51L1 (Homo sapiens) | OR51M1 (Homo sapiens) | OR51Q1 (Homo sapiens) | OR51S1 (Homo sapiens) | OR51T1 (Homo sapiens) | OR51V1 (Homo sapiens) | OR52A1 (Homo sapiens) | OR52A4P (Homo sapiens) | OR52A5 (Homo sapiens) | OR52B2 (Homo sapiens) | OR52B4 (Homo sapiens) | OR52B6 (Homo sapiens)

CCC1CCC(=O)O1 (centres undefined)
inactive: OR51L1 (Homo sapiens)

C=CCc1ccccc1
inactive: OR51L1 (Homo sapiens)
